Calls of active or inactive are those of the source. No cut-off for these calls is given here.
Legend:
[1] = Half-life estimated in human plasma; assay type: ADME
In short: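 Compounds incubated in human plasma. Breakdown followed by TLC separation, and half-life estimated from this.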

CEM-c113 [2] = experiment: Antiviral activity measured in lymphocytic cell line (CEM-C113) infected with HIV-1 cell free supernatants; assay type: functional, cell-based; settings: Homo sapiens
In short: (§1)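 CEM-Cl13 T-lymphoblastoid cells in RPMI 1640 with 5% heat-inactivated FCS at 37 °C, 5% CO2. Wells seeded with 10000 cells and given compound dilutions in triplicate (DMF stock diluted in water, at most 0.1% DMF final). Infected with HIV-1 LAV-Bru cell-free supernatant at 50-250 times the minimal infecting dose, cultured 7 days. MTT viability read at 540 nm. EC50 is the dose giving 50% protection from CPE. SI is IC50/EC50.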

[3] = Selectivity index expressed as ratio of IC50 (CEM-C113) to EC50 from MTT assay; assay type: functional; in short: as §1
CEM-c113 [4] = experiment: Effective concentration that reduces HIV-induced cytopathic effect by 50% was determined by MTT assay.; assay type: functional, cell-based; settings: Homo sapiens; in short: as §1
[5] = Selectivity index expressed as ratio of IC50 (CEM-C113) to EC50 from MTT assay; inactive; assay type: functional; in short: as §1
[6] = target: Human immunodeficiency virus type 1 reverse transcriptase (Human immunodeficiency virus 1) (UniProt Q72547); experiment: Selectivity index expressed as ratio of IC50 (CEM-C113) to EC50 from RT assay
In short: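 HIV-1 LAV-Bru cell-free supernatant used to infect CEM-Cl13 cells (10000/well, triplicate compound dilutions, 7-day culture). EC50 is 50% reduction of RT activity. SI is the ratio of the mock-infected MTT IC50 to this EC50.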

Structure (SMILES) | half-life [1] | IC50 (CEM-c113 [2]) | Selectivity index [3] | EC50 (CEM-c113 [4]) | Selectivity index [5] | Selectivity index [6]
CCCCCCCCCCCCCCCCOC(=O)OCC1C=CC(n2cc(C)c(=O)[nH]c2=O)O1 (centres undefined) | > 24 h | > 20 µM | > 66 | 0.3 µM | – | –
CCCCCCCCCCCCCCCCNC(=O)OCC1C=CC(n2cc(C)c(=O)[nH]c2=O)O1 (centres undefined) | > 24 h | > 20 µM | – | > 20 µM | inactive | –
Cc1cn(C2C=CC(COP(=O)(OCCC#N)OCC3C=CC(n4cc(C)c(=O)[nH]c4=O)O3)O2)c(=O)[nH]c1=O (centres undefined) | 12 h | 17 µM | 17 | 1 µM | – | –
CCCCCCCCCCCCCCCC(=O)OCC1C=CC(n2cc(C)c(=O)[nH]c2=O)O1 (centres undefined) | 4 h | 4 µM | 40 | 0.1 µM | – | 50
Cc1cn([C@H]2C[C@H](N=[N+]=[N-])[C@@H](CO)O2)c(=O)[nH]c1=O [ZIDOVUDINE] | – | 20 µM | 3330 | 0.006 µM | – | 2000
Cc1cn(C2C=CC(COP(=O)(O)OCC3C=CC(n4cc(C)c(=O)[nH]c4=O)O3)O2)c(=O)[nH]c1=O (centres undefined) | > 24 h | 100 µM | 5000 | 0.02 µM | – | 2000
Cc1cn([C@H]2C=C[C@@H](CO)O2)c(=O)[nH]c1=O [STAVUDINE] | – | 10 µM | 125 | 0.08 µM | – | 200
CCCCCCCCCCCCCCCCOP(=O)(O)OCC1C=CC(n2cc(C)c(=O)[nH]c2=O)O1 (centres undefined) | > 24 h | 10 µM | 83 | 0.12 µM | – | 50
CCCCCCCCCCCCCCCCOP(=O)(OCCC#N)OCC1C=CC(n2cc(C)c(=O)[nH]c2=O)O1 (centres undefined) | 12 h | 17 µM | 4 | 4.3 µM | – | –

Reference: ChEMBL document CHEMBL1126627, “Synthesis and anti-HIV evaluation of D4T and D4T 5'-monophosphate prodrugs” (J Med Chem, 1993)
